Active and inactive are the calls of the source. The calls are words filed in the database; no cut-off is given here.
Columns and labels:
[1] = Cytotoxicity against human PC3 cells assessed as growth inhibition after 72 hrs by Alamar blue assay; format: functional, cell-based; details: PC-3, 72 h
[2] = Cell cycle arrest in human PC3 cells assessed as accumulation at G0/G1 phase at 0.04 uM after 24 hrs by propidium iodide staining based flow cytometry (reference value: 55.6 +/- 1.4%); format: functional; details: PC-3
Summary of the method: (§1)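 PC3 cells exposed to compound at various concentrations for 24 h, then harvested, rinsed in ice-cold PBS and fixed in 70% alcohol at −20 °C for 16 h. After a second cold PBS wash, cells were held 20 min at room temperature in 1 mL containing 0.1% Triton X-100, 0.2 mg RNase A and 2 μL PI (1 mg/mL). DNA content was read by flow cytometry.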

[3] = Cell cycle arrest in human PC3 cells assessed as accumulation at S phase at 0.04 uM after 24 hrs by propidium iodide staining based flow cytometry (reference value: 25.8 +/- 0.7%); format: functional; details: PC-3; summary of the method: as §1
[4] = Cell cycle arrest in human PC3 cells assessed as accumulation at S phase at 0.4 uM after 24 hrs by propidium iodide staining based flow cytometry (reference value: 15.3 to 25.8%); format: functional; details: PC-3; summary of the method: as §1
[5] = Cell cycle arrest in human PC3 cells assessed as accumulation at G0/G1 phase at 0.13 uM after 24 hrs by propidium iodide staining based flow cytometry (reference value: 55.6 +/- 1.4%); format: functional; details: PC-3; summary of the method: as §1
[6] = Cell cycle arrest in human PC3 cells assessed as accumulation at S phase at 0.13 uM after 24 hrs by propidium iodide staining based flow cytometry (reference value: 25.8 +/- 0.7%); format: functional; details: PC-3; summary of the method: as §1
[7] = Cell cycle arrest in human PC3 cells assessed as accumulation at G2/M phase at 0.04 uM after 24 hrs by propidium iodide staining based flow cytometry (reference value: 18.7 +/- 0.7%); format: functional; details: PC-3; summary of the method: as §1
[8] = Cell cycle arrest in human PC3 cells assessed as accumulation at G0/G1 phase at 0.4 uM after 24 hrs by propidium iodide staining based flow cytometry (reference value: 55.6 to 62.5%); format: functional; details: PC-3; summary of the method: as §1
[9] = Cell cycle arrest in human PC3 cells assessed as accumulation at G2/M phase at 0.13 uM after 24 hrs by propidium iodide staining based flow cytometry (reference value: 18.7 +/- 0.7%); format: functional; details: PC-3; summary of the method: as §1
[10] = Cell cycle arrest in human PC3 cells assessed as accumulation at G2/M phase at 0.4 uM after 24 hrs by propidium iodide staining based flow cytometry (reference value: 18.7 to 22.2%); format: functional; details: PC-3; summary of the method: as §1
[11] = Cell cycle arrest in human PC3 cells assessed as accumulation at G0/G1 phase at 1.3 uM after 24 hrs by propidium iodide staining based flow cytometry (reference value: 62.5 +/- […]%); format: functional; details: PC-3
[12] = Cell cycle arrest in human PC3 cells assessed as accumulation at G0/G1 phase at 4 uM after 24 hrs by propidium iodide staining based flow cytometry (reference value: 62.5 +/- […]%); format: functional; details: PC-3
[13] = Cell cycle arrest in human PC3 cells assessed as accumulation at G2/M phase at 1.3 uM after 24 hrs by propidium iodide staining based flow cytometry (reference value: 22.2 +/- 0.4%); format: functional; details: PC-3; summary of the method: as §1
[14] = Cell cycle arrest in human PC3 cells assessed as accumulation at S phase at 4 uM after 24 hrs by propidium iodide staining based flow cytometry (reference value: 15.3 +/- 3.1%); format: functional; details: PC-3; summary of the method: as §1
[15] = Cell cycle arrest in human PC3 cells assessed as accumulation at S phase at 1.3 uM after 24 hrs by propidium iodide staining based flow cytometry (reference value: 15.3 +/- 3.1%); format: functional; details: PC-3; summary of the method: as §1
[16] = Cell cycle arrest in human PC3 cells assessed as accumulation at G2/M phase at 4 uM after 24 hrs by propidium iodide staining based flow cytometry (reference value: 22.2 +/- 0.4%); format: functional; details: PC-3; summary of the method: as §1
[17] = system: PC-3; assay: Cytotoxicity against human PC3 cells assessed as growth inhibition at 80 uM after 72 hrs by Alamar blue assay; format: functional, cell-based

SMILES: CC(=O)O[C@H]1C(=O)[C@@]2(C)[C@H]([C@H](OC(=O)c3ccccc3)[C@]3(O)C[C@H](OC(=O)[C@H](O)[C@@H](NC(=O)c4ccccc4)c4ccccc4)C(C)=C1C3(C)C)[C@]1(OC(C)=O)CO[C@@H]1C[C@@H]2O [PACLITAXEL]
- IC50 [1]: 2 nM

SMILES: CC[C@@]1(O)C(Br)=C(Br)C(=O)C1=C(Br)Br
- Activity [2]: 63.3%
- Activity [3]: 18.1%
- Activity [4]: 11.5%
- Activity [5]: 75%
- Activity [6]: 13.8%
- IC50 [1]: 440 nM
- Activity [7]: 13.6%
- Activity [8]: 88.4%
- Activity [9]: 11.2%
- Activity [10]: 0.1%

SMILES: Cc1oc(C(Br)=C(Br)Br)cc(=O)c1O
- Activity [11]: 72.7%
- Activity [4]: 18.2%
- Activity [12]: 73.3%
- Activity [13]: 5.8%
- Activity [14]: 23.8%
- IC50 [1]: 10000 nM
- Activity [15]: 21.5%
- Activity [16]: 2.9%
- Activity [8]: 63.7%
- Activity [10]: 18.1%

SMILES: CC(=O)O[C@@H](C(Br)=C(Br)Br)C(Br)Br
- inhibition [17]: inactive
